Laboratory results from ChEMBL document CHEMBL3286367, “Synthesis of new class of spirocarbocycle derivatives by multicomponent domino reaction and their evaluation for antimicrobial, anticancer activity and molecular docking studies” (2014).
Converted amounts (≈) assume the structure as drawn.

How the values were obtained:
Malassezia pachydermatis = assay: Antifungal activity against Malassezia pachydermatis assessed as zone of inhibition at 1 mg/disc after 48 hrs incubation by disc diffusion assay; format: functional
Procedure, shortened: (§1)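 Disc diffusion on Mueller Hinton agar with swabbed cultures, 1 mg compound per disc. Discs stood 30 min at room temperature for diffusion, then plates incubated 48 h at 28 °C. Solvent as negative control. Yeast pre-grown in Sabouraud dextrose broth at 28 °C for 48-72 h; filamentous fungal spores came from SDA slants grown 10 days at 28 °C. Zone diameters in mm; run twice.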

[1] = test system: Staphylococcus epidermidis; assay: Antimicrobial activity against Staphylococcus epidermidis MTCC 3615 assessed as absence of visible growth after 48 to 72 hrs; format: functional
Staphylococcus aureus [2] = assay: Antimicrobial activity against methicillin-resistant Staphylococcus aureus assessed as zone of inhibition at 1 mg/disc after 24 hrs incubation by disc diffusion assay; format: functional
Procedure, shortened: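 Inoculum grown in Mueller Hinton broth 24 h at 37°C, swabbed onto Mueller Hinton agar and dried 10 min. Discs loaded at 1 mg/disc, then 30 min at room temperature for diffusion. Plates incubated 24 h at 37°C. Solvent negative control; streptomycin positive control. Zone of inhibition read in mm; experiment done twice.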

Micrococcus luteus [3] = assay: Antimicrobial activity against Micrococcus luteus MTCC 106 assessed as zone of inhibition at 1 mg/disc after 24 hrs incubation by disc diffusion assay; format: functional
Procedure, shortened: (§2)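 Inocula grown in Mueller Hinton broth for 24 h at 37 °C and swabbed onto Mueller Hinton agar. Discs carried 1 mg compound each and stood 30 min at room temperature before 24 h incubation at 37 °C. Solvent as negative control. Inhibition zones recorded in mm; experiment done twice.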

Shigella flexneri [4] = assay: Antimicrobial activity against Shigella flexneri MTCC 1457 assessed as zone of inhibition at 1 mg/disc after 24 hrs incubation by disc diffusion assay; format: functional; procedure, shortened: as §2
Salmonella typhimurium [5] = assay: Antimicrobial activity against Salmonella typhimurium MTCC 1251 assessed as absence of visible growth after 48 to 72 hrs; format: functional, Salmonella enterica subsp. enterica serovar Typhimurium; conditions: Salmonella enterica
Shigella flexneri [6] = assay: Antimicrobial activity against Shigella flexneri MTCC 1457 assessed as absence of visible growth after 24 hrs
Proteus vulgaris [7] = assay: Antimicrobial activity against Proteus vulgaris MTCC 1771 assessed as absence of visible growth after 48 to 72 hrs; format: functional
Klebsiella pneumoniae [8] = assay: Antimicrobial activity against Klebsiella pneumonia MTCC 109 assessed as zone of inhibition at 1 mg/disc after 24 hrs incubation by disc diffusion assay; format: functional; procedure, shortened: as §2
Klebsiella pneumoniae [9] = assay: Antimicrobial activity against Klebsiella pneumonia MTCC 109 assessed as absence of visible growth after 48 to 72 hrs; format: functional
Staphylococcus aureus [10] = assay: Antimicrobial activity against Staphylococcus aureus MTCC 96 assessed as zone of inhibition at 1 mg/disc after 24 hrs incubation by disc diffusion assay; format: functional; procedure, shortened: as §2
[11] = test system: Staphylococcus epidermidis; assay: Antimicrobial activity against Staphylococcus epidermidis MTCC 3615 assessed as zone of inhibition at 1 mg/disc after 24 hrs incubation by disc diffusion assay; format: functional; procedure, shortened: as §2
Salmonella typhimurium [12] = assay: Antimicrobial activity against Salmonella typhimurium MTCC 1251 assessed as zone of inhibition at 1 mg/disc after 24 hrs incubation by disc diffusion assay; format: functional, Salmonella enterica subsp. enterica serovar Typhimurium; procedure, shortened: as §2
Staphylococcus aureus [13] = assay: Antimicrobial activity against methicillin-resistant Staphylococcus aureus assessed as absence of visible growth after 48 to 72 hrs; format: functional
Procedure, shortened: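 Broth two-fold serial dilution in 96-well plates, 1000 to 7.81 µg/mL, compound dissolved in DMSO (2%). Inoculum grown in Mueller Hinton broth 24 h at 37°C. Streptomycin positive control. 5 µl of tested broth plated on MHA; MIC is the lowest concentration inhibiting visible growth on agar.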

Staphylococcus aureus [14] = assay: Antimicrobial activity against Staphylococcus aureus MTCC 96 assessed as absence of visible growth after 48 to 72 hrs; format: functional
Proteus vulgaris [15] = assay: Antimicrobial activity against Proteus vulgaris MTCC 1771 assessed as zone of inhibition at 1 mg/disc after 24 hrs incubation by disc diffusion assay; format: functional; procedure, shortened: as §2
Candida albicans = assay: Antifungal activity against Candida albicans MTCC 227 assessed as zone of inhibition at 1 mg/disc after 48 hrs incubation by disc diffusion assay; format: functional; procedure, shortened: as §1
Klebsiella aerogenes [16] = assay: Antimicrobial activity against Enterobacter aerogenes MTCC 111 assessed as absence of visible growth after 48 to 72 hrs; format: functional
Micrococcus luteus [17] = assay: Antimicrobial activity against Micrococcus luteus MTCC 106 assessed as absence of visible growth after 48 to 72 hrs; format: functional
Klebsiella aerogenes [18] = assay: Antimicrobial activity against Enterobacter aerogenes MTCC 111 assessed as zone of inhibition at 1 mg/disc after 24 hrs incubation by disc diffusion assay; format: functional; procedure, shortened: as §2
Shigella flexneri [19] = assay: Antimicrobial activity against Shigella flexneri MTCC 1457 assessed as absence of visible growth after 48 to 72 hrs; format: functional
[20] = test system: Staphylococcus epidermidis; assay: Antimicrobial activity against Staphylococcus epidermidis MTCC 3615 assessed as absence of visible growth after 24 hrs
A549 [21] = assay: Anticancer activity against human A549 cells assessed as cell growth inhibition at 40 ug/ml by MTT assay; format: functional; conditions: read-out: GI
Procedure, shortened: (§3)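 A549 cells kept in DMEM with 10% FBS, 2 mM L-glutamine, penicillin/streptomycin, pH 7.2. Seeded at 5000 cells/well in medium with compound at 5–50 µg/mL. Grown at 37 °C, 5% CO2. Medium then replaced by 1 mg/mL MTT for 4 h and formazan dissolved in DMSO. Absorbance read at 540 nm; three replicate experiments.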

A549 [22] = assay: Anticancer activity against human A549 cells assessed as cell growth inhibition at 50 ug/ml by MTT assay; format: functional; conditions: read-out: GI; procedure, shortened: as §3
A549 [23] = assay: Anticancer activity against human A549 cells assessed as cell growth inhibition at 20 ug/ml by MTT assay; format: functional; conditions: read-out: GI; procedure, shortened: as §3
A549 [24] = assay: Anticancer activity against human A549 cells assessed as cell growth inhibition at 5 ug/ml by MTT assay; format: functional; conditions: read-out: GI; procedure, shortened: as §3
A549 [25] = assay: Anticancer activity against human A549 cells assessed as cell growth inhibition at 30 ug/ml by MTT assay; format: functional; conditions: read-out: GI; procedure, shortened: as §3
A549 [26] = assay: Anticancer activity against human A549 cells assessed as cell growth inhibition at 10 ug/ml by MTT assay; format: functional; conditions: read-out: GI; procedure, shortened: as §3
Klebsiella pneumoniae [27] = assay: Antimicrobial activity against Klebsiella pneumonia MTCC 109 assessed as absence of visible growth after 24 hrs

Row | Structure (SMILES) | inhibition zone (IZ) (Malassezia pachydermatis) [mm] | MIC [1] [µg/mL] | inhibition zone (IZ) (Staphylococcus aureus [2]) [mm] | inhibition zone (IZ) (Micrococcus luteus [3]) [mm] | inhibition zone (IZ) (Shigella flexneri [4]) [mm] | MIC (Salmonella typhimurium [5]) [µg/mL] | MIC (Shigella flexneri [6]) [µg/mL] | MIC (Proteus vulgaris [7]) [µg/mL] | inhibition zone (IZ) (Klebsiella pneumoniae [8]) [mm] | MIC (Klebsiella pneumoniae [9]) [µg/mL] | inhibition zone (IZ) (Staphylococcus aureus [10]) [mm] | inhibition zone (IZ) [11] [mm] | inhibition zone (IZ) (Salmonella typhimurium [12]) [mm] | MIC (Staphylococcus aureus [13]) [µg/mL] | MIC (Staphylococcus aureus [14]) [µg/mL] | inhibition zone (IZ) (Proteus vulgaris [15]) [mm] | inhibition zone (IZ) (Candida albicans) [mm] | MIC (Klebsiella aerogenes [16]) [µg/mL] | MIC (Micrococcus luteus [17]) [µg/mL] | inhibition zone (IZ) (Klebsiella aerogenes [18]) [mm] | also measured
1 | COc1ccc([C@H]2[C@@H]3CCCC=C3C(C#N)=C(N)C23C(=O)CCCC3=O)cc1 (relative stereo) | 9 | 250 (≈ 664 µM) | 15 | 21 | 19 | 250 (≈ 664 µM) | 125 (≈ 332 µM) | 125 (≈ 332 µM) | 16 | 125 (≈ 332 µM) | 14 | 13 | 11 | 250 (≈ 664 µM) | 250 (≈ 664 µM) | 17 | 10 | 250 (≈ 664 µM) | 250 (≈ 664 µM) | 14 | 
2 | Cc1ccc([C@H]2[C@@H]3CCC=C3C(C#N)=C(N)C23C(=O)c2ccccc2C3=O)cc1 (relative stereo) | 13 |  | 12 | 12 | 13 | 500 (≈ 1310 µM) |  | 125 (≈ 329 µM) | 15 | 250 (≈ 657 µM) | 17 | 14 | 10 | 250 (≈ 657 µM) | 125 (≈ 329 µM) | 16 | 10 | 250 (≈ 657 µM) | 250 (≈ 657 µM) | 15 | MIC (Shigella flexneri [19]): 250 µg/mL (≈ 657 µM); MIC [20]: 250 µg/mL (≈ 657 µM)
3 | N#CC1=C(N)[C@]2(C(=O)Nc3ccccc32)[C@@H](c2cccs2)[C@@H]2CCCC=C12 | 12 | 125 (≈ 335 µM) | 21 | 15 | 25 | 250 (≈ 669 µM) | 62.5 (≈ 167 µM) | 62.5 (≈ 167 µM) | 16 | 125 (≈ 335 µM) | 13 | 19 | 15 | 62.5 (≈ 167 µM) | 250 (≈ 669 µM) | 23 | 10 | 125 (≈ 335 µM) | 250 (≈ 669 µM) | 17 | inhibition of growth at 40 µg/mL (A549 [21]): 75.9%; inhibition of growth at 50 µg/mL (A549 [22]): 83.9%; inhibition of growth at 20 µg/mL (A549 [23]): 62.4%; inhibition of growth at 5 µg/mL (A549 [24]): 25.7%; inhibition of growth at 30 µg/mL (A549 [25]): 67.8%; inhibition of growth at 10 µg/mL (A549 [26]): 45.8%
4 | CN[C@@H]1[C@H](O[C@H]2[C@H](O[C@H]3[C@H](O)[C@@H](O)[C@H](N=C(N)N)[C@@H](O)[C@@H]3N=C(N)N)O[C@@H](C)[C@]2(O)C=O)O[C@@H](CO)[C@H](O)[C@H]1O [STREPTOMYCIN] |  | 6.25 (≈ 10.7 µM) | 30 | 26 | 30 | 30 (≈ 51.6 µM) | 6.25 (≈ 10.7 µM) | 6.25 (≈ 10.7 µM) | 20 | 6.25 (≈ 10.7 µM) | 14 | 26 | 18 | 6.25 (≈ 10.7 µM) | 6.25 (≈ 10.7 µM) | 30 |  | 25 (≈ 43 µM) | 6.25 (≈ 10.7 µM) | 22 | 
5 | N#CC1=C(N)C2(C(=O)c3ccccc3C2=O)[C@@H](c2ccc(Cl)cc2)[C@@H]2CCCCC=C12 (relative stereo) | 12 |  | 21 | 21 | 22 | 125 (≈ 291 µM) | 62.5 (≈ 146 µM) | 62.5 (≈ 146 µM) | 17 |  | 13 | 17 | 18 | 62.5 (≈ 146 µM) | 250 (≈ 583 µM) | 23 | 13 | 125 (≈ 291 µM) | 62.5 (≈ 146 µM) | 18 | inhibition of growth at 40 µg/mL (A549 [21]): 62.4%; inhibition of growth at 50 µg/mL (A549 [22]): 78.8%; inhibition of growth at 20 µg/mL (A549 [23]): 47.5%; MIC (Klebsiella pneumoniae [27]): 125 µg/mL (≈ 291 µM); inhibition of growth at 5 µg/mL (A549 [24]): 12.1%; MIC [20]: 125 µg/mL (≈ 291 µM); inhibition of growth at 30 µg/mL (A549 [25]): 56.2%; inhibition of growth at 10 µg/mL (A549 [26]): 28.1%
6 | Cc1ccc([C@H]2[C@@H]3CCCC=C3C(C#N)=C(N)C23C(=O)c2ccccc2C3=O)cc1 (relative stereo) | 11 |  | 11 | 9 | 8 | 250 (≈ 634 µM) |  | 500 (≈ 1270 µM) | 15 | 250 (≈ 634 µM) | 10 | 10 | 14 | 250 (≈ 634 µM) | 250 (≈ 634 µM) | 10 | 10 | 250 (≈ 634 µM) | 1000 (≈ 2540 µM) | 13 | MIC (Shigella flexneri [19]): 1000 µg/mL (≈ 2540 µM); MIC [20]: 500 µg/mL (≈ 1270 µM)
